Like-named read-outs stand apart in the source and are kept apart here.
Legend:
recombinant Top1 [1] = target: T1, recombinant Top1 (Homo sapiens, UniProt P11387); assay: Top1-mediated DNA cleavage assay; format: biochemical; settings: for Top1 Cleavage: score relative to 1 μM camptothecin (1), tested at 0.1, 1, 10, 100 μM
T1 sequence (P11387 1-765): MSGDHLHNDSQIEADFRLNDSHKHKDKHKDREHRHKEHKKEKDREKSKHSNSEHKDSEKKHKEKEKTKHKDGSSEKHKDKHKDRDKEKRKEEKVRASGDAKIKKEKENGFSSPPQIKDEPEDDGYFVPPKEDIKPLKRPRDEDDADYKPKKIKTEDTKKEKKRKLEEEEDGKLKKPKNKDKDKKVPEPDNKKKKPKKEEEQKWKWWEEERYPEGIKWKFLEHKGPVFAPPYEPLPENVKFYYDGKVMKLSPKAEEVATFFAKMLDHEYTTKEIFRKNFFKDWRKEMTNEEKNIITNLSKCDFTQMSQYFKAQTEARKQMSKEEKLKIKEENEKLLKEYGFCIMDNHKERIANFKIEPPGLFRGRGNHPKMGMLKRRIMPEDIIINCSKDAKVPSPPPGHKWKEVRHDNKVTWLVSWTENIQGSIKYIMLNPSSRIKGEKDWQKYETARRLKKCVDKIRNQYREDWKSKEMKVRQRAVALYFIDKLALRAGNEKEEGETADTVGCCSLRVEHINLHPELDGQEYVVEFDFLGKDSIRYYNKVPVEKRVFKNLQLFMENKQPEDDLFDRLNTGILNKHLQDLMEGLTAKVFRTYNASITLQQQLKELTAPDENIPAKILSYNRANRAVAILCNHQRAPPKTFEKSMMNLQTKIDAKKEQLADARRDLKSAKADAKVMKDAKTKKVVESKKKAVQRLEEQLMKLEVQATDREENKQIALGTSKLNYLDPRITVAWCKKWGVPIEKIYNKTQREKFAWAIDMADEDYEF

Melanoma UACC-62 = settings: read-out: Cytotoxicity (GI50, μM) Melanoma UACC-62; NCI-60; cited from earlier work
recombinant Top1 [2] = target: T1, recombinant Top1; design: key to the marks not given beside the values; settings: score relative to 1 μM camptothecin (1); cited from earlier work
Colon HCT-116 = settings: read-out: Cytotoxicity (GI50, μM) Colon HCT-116; NCI-60; cited from earlier work
Renal SN12C = settings: read-out: Cytotoxicity (GI50, μM) Renal SN12C; NCI-60; cited from earlier work
Lung HOP-62 = settings: read-out: Cytotoxicity (GI50, μM) Lung HOP-62; NCI-60; cited from earlier work
Prostate DU-145 = settings: read-out: Cytotoxicity (GI50, μM) Prostate DU-145; NCI-60; cited from earlier work
Ovarian OVCAR-3 = settings: read-out: Cytotoxicity (GI50, μM) Ovarian OVCAR-3; NCI-60; cited from earlier work
CNS SF-539 = settings: read-out: Cytotoxicity (GI50, μM) CNS SF-539; NCI-60; cited from earlier work
[3] = tested on: all 60 cell lines (NCI-60 human tumor cell line screen); assay: NCI-60 GI50 mean graph midpoint; format: cell-based; settings: read-out: Cytotoxicity (GI50, μM) MGM
Procedure, shortened: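 Compounds were first screened at a single 10 μM dose across NCI-60 lines. Those with low enough averaged growth percent advanced to a five-concentration assay (10⁻⁸–10⁻⁴ M). […] Values beyond the range were recorded as the minimum or maximum tested concentration. MGM is the average GI50 over all 60 lines.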

[4] = cited from earlier work

With `O=C1c2cc3c(cc2-c2c1c1cc(Cl)c(Cl)cc1c(=O)n2C[C@H](O)CO)OCO3` [Compound 45, (S)-2,3-Dichloro-6-(2,3-dihydroxypropyl)-8,9-methylenedioxy-5,11-dioxo-11H-indeno[1,2-c]isoquinoline] the “Top1 Cleavage” value (recombinant Top1 [1]) was “++ (++, between 50 and 75% activity)”.
For `COc1cc2c3c(n(CCCN4CCOCC4)c(=O)c2cc1OC)-c1cc2c(cc1C3=O)OCO2` [Compound 4, indotecan], the GI50 (Melanoma UACC-62) is listed as 0.03 µM, the “Top1 Cleavage” value (recombinant Top1 [2]) is listed as “++++” and the GI50 (Colon HCT-116) is listed as 1.15 µM. The GI50 (Renal SN12C) was 0.813 µM, the GI50 (Lung HOP-62) was 1.78 µM and the GI50 (Prostate DU-145) was 0.155 µM. For the same compound, the GI50 (Ovarian OVCAR-3) was 74.1 µM and the GI50 (CNS SF-539) was 0.04 µM.
With `O=C1c2cc3c(cc2-c2c1c1ccc(F)cc1c(=O)n2C[C@H](O)CO)OCO3` [Compound 21, (S)-3-Fluoro-6-(2,3-dihydroxypropyl)-8,9-methylenedioxy-5H-indeno[1,2-c]isoquinoline-5,11(6H)-dione] the “Top1 Cleavage” value (recombinant Top1 [1]) was “++++”.
With `O=C1c2cc3c(cc2-c2c1c1cc(Cl)c(Cl)cc1c(=O)n2CCCn1ccnc1)OCO3` [Compound 46, 2,3-Dichloro-6-(3-(1H-imidazol-1-yl)propyl)-8,9-methylenedioxy-5,11-dioxo-11H-indeno[1,2-c]isoquinoline] the “Top1 Cleavage” value (recombinant Top1 [1]) was “+ (+, between 20 and 50% activity)”.
In the case of `O=C(O)C(F)(F)F.O=C1c2cc3c(cc2-c2c1c1ccc(Cl)cc1c(=O)n2CCCN1CCOCC1)OCO3` [Compound 28, 3-Chloro-5,6-dihydro-6-(3-morpholinopropyl)-8,9-methylenedioxy-5,11-dioxo-11H-indeno[1,2-c]isoquinoline Trifluoroacetate], the “Top1 Cleavage” value (recombinant Top1 [1]) is reported as “+ (+, between 20 and 50% activity)”.
For `O=C1c2cc3c(cc2-c2c1c1cc(F)c(F)cc1c(=O)n2CCCn1ccnc1)OCO3` [Compound 38, 2,3-Difluoro-6-(3-(1H-imidazol-1-yl)propyl)-8,9-methylenedioxy-5,11-dioxo-11H-indeno[1,2-c]isoquinoline], the GI50 [3] was 0.03 µM and the “Top1 Cleavage” value (recombinant Top1 [1]) was “+ (+, between 20 and 50% activity)”.
In the case of `O=C(O)C(F)(F)F.O=C1c2cc3c(cc2-c2c1c1ccc(F)cc1c(=O)n2CCCN1CCOCC1)OCO3` [Compound 27, 3-Fluoro-5,6-dihydro-6-(3-morpholinopropyl)-8,9-methylenedioxy-5,11-dioxo-11H-indeno[1,2-c]isoquinoline Trifluoroacetate], the “Top1 Cleavage” value (recombinant Top1 [1]) is reported as “+ (+, between 20 and 50% activity)”.
In the case of `O=C1c2cc3c(cc2-c2c1c1ccc(F)cc1c(=O)n2CCCn1ccnc1)OCO3` [Compound 25, 3-Fluoro-6-(3-(1H-imidazol-1-yl)propyl)-8,9-methylenedioxy-5,11-dioxo-11H-indeno[1,2-c]isoquinoline], the GI50 [3] is reported as no more than 0.011 µM, the Top1 suppression activity (recombinant Top1 [1]; high drug concentration (100 μM), band density at several cleavage sites decreases) is reported as “suppress Top1-mediated DNA cleavage” and the “Top1 Cleavage” value (recombinant Top1 [1]) is reported as “+++ (+++, between 75 and 95% activity)”.
In the case of `O=C1c2cc3c(cc2-c2c1c1ccc(F)cc1c(=O)n2C[C@H](O)[C@@H](O)[C@H](O)CO)OCO3` [Compound 23, (2′S,3′R,4′R)-3-Fluoro-5,6-dihydro-6-(2′,3′,4′,5′-tetrahydroxypentyl)-8,9-methylenedioxy-5,11-dioxo-11H-indeno[1,2-c]isoquinoline], the “Top1 Cleavage” value (recombinant Top1 [1]) is reported as “++ (++, between 50 and 75% activity)”.
For `O=C1c2cc3c(cc2-c2c1c1cc(F)c(F)cc1c(=O)n2C[C@H](O)CO)OCO3` [Compound 37, (S)-2,3-Difluoro-6-(2,3-dihydroxypropyl)-8,9-methylenedioxy-5,11-dioxo-11H-indeno[1,2-c]isoquinoline], the “Top1 Cleavage” value (recombinant Top1 [1]) was “++ (++, between 50 and 75% activity)”.
For `COc1cc2c3c(n(CCCNCCO)c(=O)c2cc1OC)-c1cc2c(cc1C3=O)OCO2` [Compound 6, MJ-III-65], the GI50 (Melanoma UACC-62) is listed as 0.03 µM, the “Top1 Cleavage” value (recombinant Top1 [2]) is listed as “++++” and the GI50 (Prostate DU-145) is listed as 0.02 µM.
In the case of `O=C1c2cc3c(cc2-c2c1c1ccc(Cl)cc1c(=O)n2C[C@H](O)[C@H](O)[C@H](O)CO)OCO3` [Compound 24, (2′S,3′S,4′R)-3-Chloro-5,6-dihydro-6-(2′,3′,4′,5′-tetrahydroxypentyl)-8,9-methylenedioxy-5,11-dioxo-11H-indeno[1,2-c]isoquinoline], the “Top1 Cleavage” value (recombinant Top1 [1]) is reported as “+ (+, between 20 and 50% activity)”.
With `O=C1c2cc3c(cc2-c2c1c1ccc(Cl)cc1c(=O)n2CCCn1ccnc1)OCO3` [Compound 26, 3-Chloro-6-(3-(1H-imidazol-1-yl)propyl)-8,9-methylenedioxy-5,11-dioxo-11H-indeno[1,2-c]isoquinoline] the “Top1 Cleavage” value (recombinant Top1 [1]) was “++ (++, between 50 and 75% activity)”.
In the case of `COc1cc2c3c(n(CCCn4ccnc4)c(=O)c2cc1OC)-c1cc2c(cc1C3=O)OCO2` [Compound 5, indimitecan], the GI50 (Melanoma UACC-62) is given as less than 0.01 µM, the “Metabolism in the presence of human liver microsomes” value [4] is given as “oxidative demethylation of the 2-methoxy group” and the “Top1 Cleavage” value (recombinant Top1 [2]) is given as “++++”. For the same compound, the GI50 (Colon HCT-116) was less than 0.01 µM, the GI50 (Renal SN12C) was less than 0.01 µM and the GI50 (Lung HOP-62) was less than 0.01 µM. For the same compound, the GI50 (Prostate DU-145) was less than 0.01 µM, the GI50 (Ovarian OVCAR-3) was 0.085 µM and the GI50 (CNS SF-539) was 0.037 µM.
For `O=C1c2cc3c(cc2-c2c1c1ccc(Cl)cc1c(=O)n2C[C@H](O)CO)OCO3` [Compound 22, (S)-3-Chloro-6-(2,3-dihydroxypropyl)-8,9-methylenedioxy-5H-indeno[1,2-c]isoquinoline-5,11(6H)-dione], the “Top1 Cleavage” value (recombinant Top1 [1]) was “++ (++, between 50 and 75% activity)”.

From publication PMC4789169 (Bioorganic & medicinal chemistry, 2016)
